Results on 17 molecules are retold here after ChEMBL document CHEMBL1140036, “Novel glucagon receptor antagonists with improved selectivity over the glucose-dependent insulinotropic polypeptide receptor” (J Med Chem, 2008).

Each structure is given as a SMILES string.

Format in all cases: cell-based
The target of one assay is Glucagon receptor (Homo sapiens, UniProt P47871). The assay is described as follows: Binding affinity to human cloned GluR expressed in BHK cells. The gist of the method:
(§1)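 Competitive binding on purified plasma membranes from BHK cells expressing the cloned human receptor (glucagon, GIP or GLP-1 receptor). The glucagon receptor protocol follows earlier published work, and the GIP and GLP-1 assays were done the same way.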

The target of assay [1] is T1, Gastric inhibitory polypeptide receptor (Homo sapiens, UniProt P48546).
T1 sequence (P48546 whole entry): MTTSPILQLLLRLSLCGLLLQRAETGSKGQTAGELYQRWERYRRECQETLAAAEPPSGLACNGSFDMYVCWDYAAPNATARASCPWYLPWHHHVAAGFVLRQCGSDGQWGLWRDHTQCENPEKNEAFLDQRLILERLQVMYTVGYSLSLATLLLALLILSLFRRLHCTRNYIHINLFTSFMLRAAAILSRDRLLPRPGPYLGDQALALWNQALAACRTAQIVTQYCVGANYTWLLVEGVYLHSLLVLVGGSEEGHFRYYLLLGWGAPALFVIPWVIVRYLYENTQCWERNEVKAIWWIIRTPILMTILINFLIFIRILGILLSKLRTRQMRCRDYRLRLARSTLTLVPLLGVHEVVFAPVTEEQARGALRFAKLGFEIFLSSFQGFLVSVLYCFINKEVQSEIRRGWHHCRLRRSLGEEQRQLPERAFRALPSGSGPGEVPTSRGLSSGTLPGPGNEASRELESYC
The assay can be described thus: Binding affinity to human cloned GIPR expressed in BHK cells. The gist of the method: as §1

In assay [2] the target is Glucagon-like peptide 1 receptor (Homo sapiens, UniProt P43220). The assay is described as follows: Binding affinity to human cloned GLP1R expressed in BHK cells. The gist of the method: as §1
Sequence of Glucagon-like peptide 1 receptor (P43220 whole entry): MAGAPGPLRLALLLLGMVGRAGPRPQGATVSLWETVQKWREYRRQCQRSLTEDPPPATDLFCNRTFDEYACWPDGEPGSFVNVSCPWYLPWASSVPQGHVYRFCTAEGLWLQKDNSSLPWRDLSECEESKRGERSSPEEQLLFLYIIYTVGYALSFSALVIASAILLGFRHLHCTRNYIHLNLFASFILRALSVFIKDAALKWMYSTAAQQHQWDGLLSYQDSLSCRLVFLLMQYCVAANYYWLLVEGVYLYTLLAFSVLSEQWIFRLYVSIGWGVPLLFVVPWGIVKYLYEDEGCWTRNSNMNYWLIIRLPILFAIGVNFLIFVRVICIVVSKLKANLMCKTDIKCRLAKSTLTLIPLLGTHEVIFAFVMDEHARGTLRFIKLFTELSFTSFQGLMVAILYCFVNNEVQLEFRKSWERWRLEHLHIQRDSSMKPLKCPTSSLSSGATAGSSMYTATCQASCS

Sequence of Glucagon receptor (P47871 whole entry): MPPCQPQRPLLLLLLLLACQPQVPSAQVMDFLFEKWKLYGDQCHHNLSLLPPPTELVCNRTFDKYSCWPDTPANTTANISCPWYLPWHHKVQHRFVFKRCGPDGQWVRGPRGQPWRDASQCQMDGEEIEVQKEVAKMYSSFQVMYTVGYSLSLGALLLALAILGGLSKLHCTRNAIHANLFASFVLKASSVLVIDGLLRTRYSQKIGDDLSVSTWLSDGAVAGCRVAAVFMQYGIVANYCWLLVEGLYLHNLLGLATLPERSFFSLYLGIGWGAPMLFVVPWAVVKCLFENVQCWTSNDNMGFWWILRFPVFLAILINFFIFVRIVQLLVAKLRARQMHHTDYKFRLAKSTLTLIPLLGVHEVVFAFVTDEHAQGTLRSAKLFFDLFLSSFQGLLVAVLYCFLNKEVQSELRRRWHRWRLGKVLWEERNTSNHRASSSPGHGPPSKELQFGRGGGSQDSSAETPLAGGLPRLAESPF

Consider `Cc1cc(NC(=O)N(Cc2ccc(C(=O)NC[C@@H](O)C(=O)O)cc2)[C@H]2CC[C@H](C(C)(C)C)CC2)cc(C(F)(F)F)c1`, for which the half-maximal inhibitory concentration (IC50) at Glucagon receptor worked out at 0.01 µM; in assay [1] it was 0.098 µM.

For the molecule `O=C(NC[C@@H](O)C(=O)O)c1ccc(CN(C(=O)Nc2ccc(SC(F)(F)F)cc2)c2ccc(C3CCCCC3)cc2)cc1`, the IC50 at Glucagon receptor is 0.006 µM; in assay [1], 0.012 µM.

On to `O=C(NC[C@@H](O)C(=O)O)c1ccc(CN(C(=O)Nc2cc(Cl)cc(Cl)c2)c2ccc(C3CCCCC3)cc2)cc1`, for which the IC50 at Glucagon receptor turned out to be 0.004 µM; in assay [1], 0.093 µM.

Turning to `O=C(NC[C@@H](O)C(=O)O)c1ccc(CN(C(=O)Nc2cccc(Cl)c2)c2ccc(C3=CCCCC3)cc2)cc1`, the IC50 was 0.014 µM at Glucagon receptor and 0.406 µM in assay [1].

With `N#Cc1ccc(NC(=O)N(Cc2ccc(C(=O)NC[C@@H](O)C(=O)O)cc2)c2ccc(C3CCCCC3)cc2)cc1C(F)(F)F`, the half-maximal inhibitory concentration (IC50) at Glucagon receptor was 0.009 µM; in assay [1], 0.198 µM.

As to `O=C(NC[C@@H](O)C(=O)O)c1ccc(CN(C(=O)Nc2ccc3c(c2)C(F)(F)OC(F)(F)O3)c2ccc(C3=CCCCC3)cc2)cc1`, the figures for the IC50 (at Glucagon receptor; in assay [1]) were 0.006 µM and 0.083 µM, respectively.

Regarding `O=C(NC[C@H](O)C(=O)O)c1ccc(CN(C(=O)Nc2cc(Cl)cc(Cl)c2)c2ccc(C3=CCCCC3)cc2)cc1`, the results for the half-inhibitory concentration (IC50) (in assay [2]; at Glucagon receptor; in assay [1]) were 9.32 µM, 0.051 µM and 0.445 µM, respectively.

Consider `CO[C@H](CNC(=O)c1ccc(CN(C(=O)Nc2cc(Cl)cc(Cl)c2)c2ccc(C3=CCCCC3)cc2)cc1)C(=O)O`, for which the IC50 in assay [2] was 21.8 µM; at Glucagon receptor, 0.693 µM; in assay [1] it was 3.02 µM.

On to `CC(C)(C)c1ccc(N(Cc2ccc(C(=O)NCC(O)C(=O)O)cc2)C(=O)Nc2ccc(OC(F)(F)F)cc2)cc1` (racemic), for which the results for the IC50 (at Glucagon receptor; in assay [1]) were 0.055 µM and 0.315 µM, respectively.

Turning to `CC(C)(C)[C@H]1CC[C@H](N(Cc2ccc(C(=O)NC[C@H](O)C(=O)O)cc2)C(=O)Nc2cc(C(F)(F)F)cc(C(F)(F)F)c2)CC1`, the figures for the IC50 (in assay [2]; on Glucagon receptor; in assay [1]) were 4.88 µM, 0.082 µM and 0.373 µM, respectively.

Regarding `COc1cc(NC(=O)N(Cc2ccc(C(=O)NC[C@@H](O)C(=O)O)cc2)c2ccc(C3CCCCC3)cc2)cc(C(F)(F)F)c1`, the IC50 was found to be 0.009 µM at Glucagon receptor and 0.145 µM in assay [1].

Turning to `O=C(NC[C@@H](O)C(=O)O)c1ccc(CN(C(=O)Nc2ccccc2)c2ccc(C3=CCCCC3)cc2)cc1`, the IC50 at Glucagon receptor came to 0.166 µM; in assay [1], 1.39 µM.

Regarding `CC(C)(C)c1ccc(N(Cc2ccc(C(=O)NCCC(=O)O)cc2)C(=O)Nc2ccc(OC(F)(F)F)cc2)cc1`, the IC50 in assay [2] came to 10.8 µM; on Glucagon receptor it was 0.036 µM; in assay [1] it was 0.038 µM.

Take `Cc1cc(C)cc(NC(=O)N(Cc2ccc(C(=O)NC[C@@H](O)C(=O)O)cc2)[C@H]2CC[C@H](C(C)(C)C)CC2)c1`: the IC50 on Glucagon receptor came out at 0.027 µM; in assay [1] it was 0.22 µM.

`CC(C)(C)c1cccc(NC(=O)N(Cc2ccc(C(=O)NC[C@@H](O)C(=O)O)cc2)c2ccc(C3CCCCC3)cc2)c1`: the IC50 stood at 0.018 µM at Glucagon receptor and 0.074 µM in assay [1].

On to `O=C(NCC(O)C(=O)O)c1ccc(CN(C(=O)Nc2cc(Cl)cc(Cl)c2)c2ccc(C3=CCCCC3)cc2)cc1` (racemic), for which the IC50 on Glucagon receptor was 0.014 µM; in assay [1] it was 0.701 µM.

Take `CC(C)(C)[C@H]1CC[C@H](N(Cc2ccc(C(=O)NCCC(=O)O)cc2)C(=O)Nc2cc(C(F)(F)F)cc(C(F)(F)F)c2)CC1`: the results for the IC50 (at Glucagon receptor; in assay [1]) were 0.016 µM and 0.093 µM, respectively.

Usually IC50 stands for the concentration at which inhibition is half-maximal. High values mean weaker potency, low ones greater potency.
